ChEMBL document CHEMBL5653631, “A Potent and Selective ULK1 Inhibitor Suppresses Autophagy and Sensitizes Cancer Cells to Nutrient Stress” (iScience, 2018)
Values belong to the compound of their own block, whether it stands above or below them.

What was measured:
[1] = target: Cyclin-dependent kinase-like 1 (Homo sapiens) (UniProt Q00532); assay: Inhibition of human recombinant CDKL1 at 500 nM in presence of ATP by radiometric assay relative to control
[2] = target: Tyrosine-protein kinase BTK (Homo sapiens) (UniProt Q06187); assay: Inhibition of human recombinant BTK at 500 nM in presence of ATP by radiometric assay relative to control
Chain of Tyrosine-protein kinase BTK (Homo sapiens) (Q06187 whole entry): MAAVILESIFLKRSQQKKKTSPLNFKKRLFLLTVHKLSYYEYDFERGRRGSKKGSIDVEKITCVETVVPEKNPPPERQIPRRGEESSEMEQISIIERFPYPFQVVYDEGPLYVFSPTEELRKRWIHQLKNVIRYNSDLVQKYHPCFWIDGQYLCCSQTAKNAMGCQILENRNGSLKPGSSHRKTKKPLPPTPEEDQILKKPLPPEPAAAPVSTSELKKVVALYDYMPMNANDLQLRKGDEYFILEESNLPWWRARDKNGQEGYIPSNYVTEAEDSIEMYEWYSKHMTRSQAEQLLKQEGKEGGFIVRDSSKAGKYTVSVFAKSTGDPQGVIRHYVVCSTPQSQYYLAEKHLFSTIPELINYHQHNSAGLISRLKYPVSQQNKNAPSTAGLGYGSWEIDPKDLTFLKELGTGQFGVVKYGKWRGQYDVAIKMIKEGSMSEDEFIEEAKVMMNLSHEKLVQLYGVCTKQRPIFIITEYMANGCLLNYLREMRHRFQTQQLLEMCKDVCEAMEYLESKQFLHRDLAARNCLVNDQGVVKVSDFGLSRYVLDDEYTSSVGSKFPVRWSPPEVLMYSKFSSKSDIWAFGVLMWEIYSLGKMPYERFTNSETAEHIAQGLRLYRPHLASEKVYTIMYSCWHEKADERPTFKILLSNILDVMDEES

[3] = target: T1, Tyrosine-protein kinase TXK (Homo sapiens) (UniProt P42681); assay: Inhibition of human recombinant TXK at 500 nM related to control ULK1
T1 sequence (whole entry): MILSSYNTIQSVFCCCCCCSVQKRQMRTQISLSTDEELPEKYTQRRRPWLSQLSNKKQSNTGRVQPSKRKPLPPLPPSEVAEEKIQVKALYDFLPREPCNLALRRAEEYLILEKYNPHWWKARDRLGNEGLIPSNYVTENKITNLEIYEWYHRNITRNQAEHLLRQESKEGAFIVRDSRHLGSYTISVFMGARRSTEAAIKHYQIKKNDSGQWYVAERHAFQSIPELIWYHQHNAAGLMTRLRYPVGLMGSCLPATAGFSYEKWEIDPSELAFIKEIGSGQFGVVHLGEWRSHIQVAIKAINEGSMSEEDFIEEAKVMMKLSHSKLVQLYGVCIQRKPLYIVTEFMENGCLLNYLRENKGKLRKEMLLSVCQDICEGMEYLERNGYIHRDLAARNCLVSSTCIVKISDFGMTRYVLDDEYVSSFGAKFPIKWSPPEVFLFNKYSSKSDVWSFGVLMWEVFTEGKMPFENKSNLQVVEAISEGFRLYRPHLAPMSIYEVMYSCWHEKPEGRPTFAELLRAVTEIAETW

[4] = target: Serine/threonine-protein kinase ATR (Homo sapiens) (UniProt Q13535); assay: Inhibition of human recombinant ATR at 500 nM related to control ULK1
Procedure, shortened: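 Panel of 327 recombinant human kinases, each assayed in vitro by radiometric activity assay in duplicate at a single inhibitor concentration per compound, chosen with reference to its ULK1 inhibition. Activity remaining was expressed as percent of vehicle control, and percent inhibition was calculated as 100 minus percent activity remaining.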

[5] = target: eIF-2-alpha kinase GCN2 (Homo sapiens) (UniProt Q9P2K8); assay: Inhibition of human recombinant GCN2 at 500 nM related to control ULK1
Chain of eIF-2-alpha kinase GCN2 (Homo sapiens) (Q9P2K8 whole entry, the tested form may be a part): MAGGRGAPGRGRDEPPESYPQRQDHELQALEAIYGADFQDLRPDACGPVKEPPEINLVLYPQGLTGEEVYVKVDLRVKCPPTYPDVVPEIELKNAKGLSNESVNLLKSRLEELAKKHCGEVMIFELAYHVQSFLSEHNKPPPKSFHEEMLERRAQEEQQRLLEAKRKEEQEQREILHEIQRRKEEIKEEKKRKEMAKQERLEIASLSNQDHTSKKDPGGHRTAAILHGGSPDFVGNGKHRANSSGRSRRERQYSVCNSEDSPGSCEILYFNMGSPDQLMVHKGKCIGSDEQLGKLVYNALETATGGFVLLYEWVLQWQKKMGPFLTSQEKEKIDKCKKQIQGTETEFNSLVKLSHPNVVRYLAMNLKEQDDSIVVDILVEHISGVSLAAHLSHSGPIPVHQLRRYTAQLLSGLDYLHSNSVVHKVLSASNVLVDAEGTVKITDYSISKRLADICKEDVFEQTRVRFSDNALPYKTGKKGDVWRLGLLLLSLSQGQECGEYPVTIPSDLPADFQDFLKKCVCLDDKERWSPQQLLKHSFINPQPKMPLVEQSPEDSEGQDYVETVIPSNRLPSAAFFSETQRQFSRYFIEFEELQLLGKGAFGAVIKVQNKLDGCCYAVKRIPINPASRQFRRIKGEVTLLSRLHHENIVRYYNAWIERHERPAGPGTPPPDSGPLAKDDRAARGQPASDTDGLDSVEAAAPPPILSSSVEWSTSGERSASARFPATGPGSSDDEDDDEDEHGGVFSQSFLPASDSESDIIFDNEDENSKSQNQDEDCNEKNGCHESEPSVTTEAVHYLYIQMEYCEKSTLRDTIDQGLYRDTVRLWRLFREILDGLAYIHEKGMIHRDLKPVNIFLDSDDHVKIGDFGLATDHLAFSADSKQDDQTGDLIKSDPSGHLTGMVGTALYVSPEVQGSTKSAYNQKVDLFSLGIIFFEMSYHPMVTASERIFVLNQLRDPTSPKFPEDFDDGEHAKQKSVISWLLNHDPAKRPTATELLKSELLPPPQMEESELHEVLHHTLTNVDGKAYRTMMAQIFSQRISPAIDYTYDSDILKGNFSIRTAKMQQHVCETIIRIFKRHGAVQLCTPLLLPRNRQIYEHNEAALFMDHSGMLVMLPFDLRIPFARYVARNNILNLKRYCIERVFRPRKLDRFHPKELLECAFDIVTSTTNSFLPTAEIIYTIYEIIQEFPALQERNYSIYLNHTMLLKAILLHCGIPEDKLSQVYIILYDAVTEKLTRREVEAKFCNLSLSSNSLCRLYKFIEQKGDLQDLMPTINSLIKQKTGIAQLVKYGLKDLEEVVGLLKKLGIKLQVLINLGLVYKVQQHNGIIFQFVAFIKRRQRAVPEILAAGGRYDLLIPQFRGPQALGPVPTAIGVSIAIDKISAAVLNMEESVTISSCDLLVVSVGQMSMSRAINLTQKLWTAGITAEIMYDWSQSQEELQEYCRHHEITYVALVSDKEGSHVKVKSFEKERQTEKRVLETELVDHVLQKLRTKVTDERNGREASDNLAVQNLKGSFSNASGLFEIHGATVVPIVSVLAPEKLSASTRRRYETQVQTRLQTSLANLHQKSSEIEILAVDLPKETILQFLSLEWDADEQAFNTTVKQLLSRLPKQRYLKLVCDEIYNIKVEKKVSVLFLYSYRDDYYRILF

[6] = target: Proto-oncogene tyrosine-protein kinase receptor Ret (Homo sapiens) (UniProt P07949); assay: Inhibition of human recombinant RET at 500 nM in presence of ATP by radiometric assay relative to control
Chain of Proto-oncogene tyrosine-protein kinase receptor Ret (Homo sapiens) (P07949 whole entry): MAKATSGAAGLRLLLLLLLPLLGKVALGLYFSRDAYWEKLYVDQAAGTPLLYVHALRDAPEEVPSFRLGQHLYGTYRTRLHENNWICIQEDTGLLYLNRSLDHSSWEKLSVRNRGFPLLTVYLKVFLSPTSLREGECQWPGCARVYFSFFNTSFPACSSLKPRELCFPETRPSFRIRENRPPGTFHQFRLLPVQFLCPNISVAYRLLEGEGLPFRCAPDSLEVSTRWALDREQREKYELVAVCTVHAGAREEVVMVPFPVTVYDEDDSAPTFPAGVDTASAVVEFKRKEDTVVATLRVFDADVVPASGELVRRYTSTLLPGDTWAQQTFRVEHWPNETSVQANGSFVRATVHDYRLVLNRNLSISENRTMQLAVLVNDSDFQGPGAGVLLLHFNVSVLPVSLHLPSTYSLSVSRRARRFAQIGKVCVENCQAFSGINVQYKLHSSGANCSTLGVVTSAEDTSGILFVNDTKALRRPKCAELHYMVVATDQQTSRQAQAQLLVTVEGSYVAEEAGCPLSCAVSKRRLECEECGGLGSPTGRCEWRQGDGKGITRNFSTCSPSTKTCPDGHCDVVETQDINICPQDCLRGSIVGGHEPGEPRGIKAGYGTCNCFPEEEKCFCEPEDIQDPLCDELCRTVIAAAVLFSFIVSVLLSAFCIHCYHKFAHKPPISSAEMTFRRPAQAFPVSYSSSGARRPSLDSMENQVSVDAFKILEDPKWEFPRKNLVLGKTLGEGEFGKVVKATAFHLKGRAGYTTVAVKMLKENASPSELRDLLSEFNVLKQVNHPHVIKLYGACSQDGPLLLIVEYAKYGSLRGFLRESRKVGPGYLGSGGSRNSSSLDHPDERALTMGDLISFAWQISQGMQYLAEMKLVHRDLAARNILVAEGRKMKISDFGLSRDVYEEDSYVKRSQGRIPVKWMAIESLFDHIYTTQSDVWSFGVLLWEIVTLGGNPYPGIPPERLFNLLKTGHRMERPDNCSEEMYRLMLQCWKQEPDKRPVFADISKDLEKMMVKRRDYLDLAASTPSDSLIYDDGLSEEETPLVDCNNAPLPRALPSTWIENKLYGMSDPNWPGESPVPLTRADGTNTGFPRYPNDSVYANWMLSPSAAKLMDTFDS

[7] = target: eIF-2-alpha kinase GCN2 (Homo sapiens) (UniProt Q9P2K8); assay: Inhibition of human recombinant GCN2 at 15 nM related to control ULK1
[8] = target: LIM domain kinase 1 (Homo sapiens) (UniProt P53667); assay: Inhibition of human recombinant LIMK1 at 15 nM in presence of ATP by radiometric assay relative to control
[9] = target: T2, Serine/threonine-protein kinase STK11 (Homo sapiens) (UniProt Q15831); assay: Inhibition of human recombinant LKB1 at 15 nM in presence of ATP by radiometric assay relative to control
T2 sequence (whole entry): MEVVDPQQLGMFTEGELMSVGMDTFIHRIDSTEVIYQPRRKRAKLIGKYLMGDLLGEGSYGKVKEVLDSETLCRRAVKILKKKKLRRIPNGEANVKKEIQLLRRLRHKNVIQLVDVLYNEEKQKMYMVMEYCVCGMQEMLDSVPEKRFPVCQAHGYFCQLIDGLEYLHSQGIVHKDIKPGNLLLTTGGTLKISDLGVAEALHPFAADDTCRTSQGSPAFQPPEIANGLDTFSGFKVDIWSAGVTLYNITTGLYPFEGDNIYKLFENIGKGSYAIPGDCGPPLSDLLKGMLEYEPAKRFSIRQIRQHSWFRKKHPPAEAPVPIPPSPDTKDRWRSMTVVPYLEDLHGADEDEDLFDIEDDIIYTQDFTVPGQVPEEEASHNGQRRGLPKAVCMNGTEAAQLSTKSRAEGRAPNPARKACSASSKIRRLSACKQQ

[10] = target: Serine/threonine-protein kinase 32A (Homo sapiens) (UniProt Q8WU08); assay: Inhibition of human recombinant YANK1 at 15 nM in presence of ATP by radiometric assay relative to control
Chain of Serine/threonine-protein kinase 32A (Homo sapiens) (Q8WU08 whole entry): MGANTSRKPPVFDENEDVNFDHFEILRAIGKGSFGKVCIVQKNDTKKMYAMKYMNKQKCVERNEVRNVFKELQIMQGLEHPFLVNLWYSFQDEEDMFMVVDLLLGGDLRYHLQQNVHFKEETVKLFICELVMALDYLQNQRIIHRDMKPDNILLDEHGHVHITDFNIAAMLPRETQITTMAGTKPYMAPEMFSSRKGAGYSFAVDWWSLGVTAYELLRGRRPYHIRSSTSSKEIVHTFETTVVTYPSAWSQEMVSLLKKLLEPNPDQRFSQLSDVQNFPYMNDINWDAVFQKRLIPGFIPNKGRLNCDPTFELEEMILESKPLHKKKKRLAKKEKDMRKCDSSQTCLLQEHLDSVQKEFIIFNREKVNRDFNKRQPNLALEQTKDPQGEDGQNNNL

[11] = target: Fibroblast growth factor receptor 2 (Homo sapiens) (UniProt P21802); assay: Inhibition of human recombinant FGFR2 at 15 nM in presence of ATP by radiometric assay relative to control
[12] = target: T1, Tyrosine-protein kinase TXK (Homo sapiens); assay: Inhibition of human recombinant TXK at 15 nM related to control ULK1
[13] = target: Mitogen-activated protein kinase 9 (Homo sapiens) (UniProt P45984); assay: Inhibition of human recombinant JNK2 at 15 nM in presence of ATP by radiometric assay relative to control
Chain of Mitogen-activated protein kinase 9 (Homo sapiens) (P45984 whole entry, looked up): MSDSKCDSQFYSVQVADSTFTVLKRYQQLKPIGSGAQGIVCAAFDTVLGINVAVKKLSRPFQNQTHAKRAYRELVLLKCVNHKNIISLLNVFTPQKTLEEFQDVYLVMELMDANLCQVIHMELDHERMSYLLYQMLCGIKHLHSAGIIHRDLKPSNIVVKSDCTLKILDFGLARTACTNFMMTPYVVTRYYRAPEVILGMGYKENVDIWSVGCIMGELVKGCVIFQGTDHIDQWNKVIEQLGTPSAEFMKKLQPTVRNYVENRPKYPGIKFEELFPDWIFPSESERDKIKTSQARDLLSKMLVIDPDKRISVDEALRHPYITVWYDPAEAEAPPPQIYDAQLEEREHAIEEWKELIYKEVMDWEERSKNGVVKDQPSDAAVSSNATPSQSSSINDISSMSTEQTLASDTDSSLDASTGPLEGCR

[14] = target: T3, Serine/threonine-protein kinase BRSK2 (Homo sapiens) (UniProt Q8IWQ3); assay: Inhibition of human recombinant BRSK2 at 40 nM in presence of ATP by radiometric assay relative to control
T3 sequence (whole entry): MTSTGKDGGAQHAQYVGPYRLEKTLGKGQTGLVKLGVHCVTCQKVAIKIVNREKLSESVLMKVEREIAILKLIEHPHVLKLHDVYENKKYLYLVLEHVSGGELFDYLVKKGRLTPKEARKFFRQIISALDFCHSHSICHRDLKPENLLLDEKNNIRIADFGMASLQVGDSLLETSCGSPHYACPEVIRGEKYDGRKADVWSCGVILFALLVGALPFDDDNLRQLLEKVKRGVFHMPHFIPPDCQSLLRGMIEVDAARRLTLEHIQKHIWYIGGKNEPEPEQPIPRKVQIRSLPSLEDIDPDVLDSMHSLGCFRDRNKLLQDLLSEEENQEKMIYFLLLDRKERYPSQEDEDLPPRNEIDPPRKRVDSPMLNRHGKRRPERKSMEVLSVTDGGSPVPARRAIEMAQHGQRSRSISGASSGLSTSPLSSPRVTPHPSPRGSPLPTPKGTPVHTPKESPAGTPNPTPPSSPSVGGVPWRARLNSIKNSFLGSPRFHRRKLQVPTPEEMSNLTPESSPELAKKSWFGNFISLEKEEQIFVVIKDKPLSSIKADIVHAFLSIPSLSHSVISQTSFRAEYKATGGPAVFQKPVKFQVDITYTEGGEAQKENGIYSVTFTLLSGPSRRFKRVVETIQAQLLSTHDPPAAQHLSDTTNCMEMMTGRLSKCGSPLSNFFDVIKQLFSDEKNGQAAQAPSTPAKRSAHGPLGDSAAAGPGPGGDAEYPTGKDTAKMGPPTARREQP
Procedure, shortened: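 Recombinant human kinase panel (327 kinases) run as radiometric activity assays, each kinase in duplicate at one compound concentration. Activity remaining expressed relative to vehicle control; percent inhibition taken as 100% minus % activity remaining.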

[15] = target: Serine/threonine-protein kinase MRCK beta (Homo sapiens) (UniProt Q9Y5S2); assay: Inhibition of human recombinant MRCKb at 40 nM related to control ULK1

Chain of Cyclin-dependent kinase-like 1 (Homo sapiens) (Q00532 whole entry): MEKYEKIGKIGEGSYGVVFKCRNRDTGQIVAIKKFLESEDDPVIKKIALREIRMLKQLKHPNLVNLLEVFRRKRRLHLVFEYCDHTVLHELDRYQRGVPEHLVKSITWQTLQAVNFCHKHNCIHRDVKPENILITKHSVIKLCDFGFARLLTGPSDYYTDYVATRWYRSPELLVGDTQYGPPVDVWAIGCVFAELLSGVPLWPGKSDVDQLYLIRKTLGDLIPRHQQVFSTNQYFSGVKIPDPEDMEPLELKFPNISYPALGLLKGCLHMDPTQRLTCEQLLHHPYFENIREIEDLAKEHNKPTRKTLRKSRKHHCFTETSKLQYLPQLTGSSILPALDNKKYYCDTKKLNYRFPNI

inhibition [1]: 0%
inhibition [2]: 0%
fold change (FC) [3]: 0.23
fold change (FC) [4]: 0
fold change (FC) [5]: 0.03
inhibition [6]: 3%
SMILES: CNC(=O)c1ccccc1Oc1nc(Nc2cc(OC)c(OC)c(OC)c2)ncc1Br

fold change (FC) [7]: 0.09
inhibition [8]: 56%
inhibition [9]: 0%
inhibition [10]: 2%
inhibition [11]: 0%
fold change (FC) [12]: 0.67
inhibition [13]: 0%
SMILES: CC(C)[C@H](NC(=O)c1cc(-c2cnn3cc(-c4ccc(OCCN5CCCCC5)cc4)cnc23)cs1)C(F)(F)F

inhibition [14]: 0%
fold change (FC) [15]: 0.07
SMILES: O=C(N[C@@H](C1CC1)C(F)(F)F)c1cc(-c2cnn3cc(-c4ccc(F)cc4)cnc23)cs1
